From ChEMBL document CHEMBL4699605, “Synthesis and biological evaluation of novel flexible nucleoside analogues that inhibit flavivirus replication in vitro” (Bioorg Med Chem, 2020)

How the values were obtained:
dengue virus type 2 = assay: Antiviral activity against DENV-2 infected in African green monkey Vero cells assessed as virus titer reduction incubated for 48 hrs by plaque assay; type: functional, organism-based
[1] = Inhibition of Dengue virus N-7 methyltransferase incubated for 15 mins followed by [methyl-3-H]-AdoMet addition and measured after 15 mins by microbeta counter method
[2] = Inhibition of Dengue virus 2'-O methyltransferase incubated for 15 mins followed by [methyl-3-H]-AdoMet addition and measured after 30 mins by microbeta counter method
Summary of the method: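 DENV-3 2′-O-MTase (0.5 µM) in 40 mM Tris-HCl pH 7.5 and 5 mM DTT with 1 µM capped RNA GpppAC5 and 10 µM AdoMet containing [3H]AdoMet, 30 °C for 30 min. Stopped by 20-fold dilution in ice-cold 100 µM AdoHcy. RNA captured on DEAE filter, washed, and transferred radioactivity counted. Inhibitor serially diluted, points in triplicate; IC50 from logistic dose-response fit with slope factor.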

Work on `C#C[C@@]1(O)[C@H](O)[C@@H](CO)O[C@H]1n1ccc2c(N)ncnc21` yielded an EC50 (dengue virus type 2) of 640 nM.

`Nc1ncnc2c1ncn2[C@@H]1O[C@H](C[C@@H](N)CC[C@H](N)C(=O)O)[C@@H](O)[C@H]1O` [SINEFUNGIN] showed an IC50 [1] of 30 nM and an IC50 [2] of 41 nM.
